pIC50: −log10 of the molar value.
Columns and labels:
[1] = Inhibitory activity measured against beta-galactosidase of rat intestinal lactase by colorimetric assay using the D-glucose oxidase-peroxidase method
In short: (§1)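 Enzyme source was brush border membranes from the intestine of male Wistar rats. Each activity was run with the appropriate disaccharide as substrate at that enzyme's optimum pH. Released D-glucose was quantified colorimetrically by the glucose oxidase–peroxidase method.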

[2] = Inhibitory activity measured against beta-galactosidase of bovine liver by colorimetric assay using the D-glucose oxidase-peroxidase method; set-up: species or system Bos taurus; settings: in the assay text read “p-nitrophenyl glycoside method” for “D-glucose oxidase-peroxidase method”
In short: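 Activity was measured with the appropriate p-nitrophenyl glycoside as substrate at each enzyme's optimum pH. The reaction was stopped with 400 mM Na2CO3, and released p-nitrophenol was read spectrophotometrically at 400 nm.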

[3] = Inhibitory activity measured against beta-galactosidase of rat intestinal lactase by colorimetric assay using the D-glucose oxidase-peroxidase method.; in short: as §1
[4] = biological target: T1, Tissue alpha-L-fucosidase (Rattus norvegicus) (UniProt P17164); settings: 1000 uM
T1 sequence (whole entry): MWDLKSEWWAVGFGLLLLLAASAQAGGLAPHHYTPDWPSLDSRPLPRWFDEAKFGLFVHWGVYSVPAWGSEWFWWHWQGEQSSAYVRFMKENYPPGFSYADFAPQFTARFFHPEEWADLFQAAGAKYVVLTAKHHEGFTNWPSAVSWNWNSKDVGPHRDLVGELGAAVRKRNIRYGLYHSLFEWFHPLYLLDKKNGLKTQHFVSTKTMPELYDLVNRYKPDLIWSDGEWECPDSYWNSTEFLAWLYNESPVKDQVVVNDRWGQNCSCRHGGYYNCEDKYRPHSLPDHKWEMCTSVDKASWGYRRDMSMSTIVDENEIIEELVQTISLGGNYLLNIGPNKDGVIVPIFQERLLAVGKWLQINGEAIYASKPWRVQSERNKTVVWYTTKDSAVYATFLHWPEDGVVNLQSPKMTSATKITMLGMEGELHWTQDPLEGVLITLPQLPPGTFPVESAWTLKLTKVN

Rattus norvegicus = species: Rattus norvegicus; settings: 1000 uM
[5] = biological target: Alpha-galactosidase (Coffea arabica) (UniProt Q42656); settings: 1000 uM
Bos taurus = species: Bos taurus; settings: 1000 uM

Chain of Alpha-galactosidase (Coffea arabica) (Q42656 whole entry, looked up): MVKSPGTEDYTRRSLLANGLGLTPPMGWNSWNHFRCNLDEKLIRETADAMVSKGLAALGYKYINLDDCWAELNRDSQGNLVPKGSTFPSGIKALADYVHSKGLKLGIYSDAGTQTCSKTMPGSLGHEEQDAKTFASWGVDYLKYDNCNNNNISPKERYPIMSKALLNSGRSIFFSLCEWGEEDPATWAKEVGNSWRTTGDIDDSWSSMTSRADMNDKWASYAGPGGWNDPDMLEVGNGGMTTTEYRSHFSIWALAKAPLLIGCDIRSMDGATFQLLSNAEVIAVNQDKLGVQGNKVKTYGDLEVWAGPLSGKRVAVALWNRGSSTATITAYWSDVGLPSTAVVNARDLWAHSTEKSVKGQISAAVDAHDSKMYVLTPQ

Structure (SMILES) | pIC50 [1] | pIC50 [2] | pIC50 [3] | inhibition [4] | inhibition (Rattus norvegicus) | inhibition [5] | inhibition (Bos taurus)
OCC1NC(CO)[C@@H](O)C(O)C1O (stereo partly drawn) | 3.89 | 4.07 | – | – | – | – | –
OC[C@H]1N[C@H](CO)[C@H](O)C(O)[C@H]1O (stereo partly drawn) | – | – | 3.54 | < 50% | – | – | –
OC[C@H]1N[C@H](CO)[C@@H](O)C(O)[C@@H]1O (stereo partly drawn) | – | – | – | – | < 50% | < 50% | < 50%
OC[C@@H]1N[C@H](CO)[C@@H](O)[C@H](O)[C@@H]1O | – | – | – | – | < 50% | < 50% | < 50%
OC[C@@H]1N[C@H](CO)[C@@H](O)[C@H](O)[C@H]1O | – | – | – | < 50% | < 50% | < 50% | < 50%
OC[C@H]1N[C@H](CO)[C@@H](O)[C@H](O)[C@H]1O | – | – | – | < 50% | < 50% | < 50% | < 50%

Reference: ChEMBL document CHEMBL1131015, “Homonojirimycin isomers and N-alkylated homonojirimycins: structural and conformational basis of inhibition of glycosidases” (J Med Chem, 1998)
